Bioassay records deposited in PubChem by several laboratories.
Sampled rows, rich in hits. Any-hit rate of the full collection: about 6.7%.
T cruzi inh: blocks replication of Trypanosoma cruzi; T. cruzi beta-gal in NIH3T3, luminescence, 90 h; inhibition, % (test concentration not listed); actives 1.4% (n = 300,000); AID 1885;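 active = mean inhibition across valid replicates above about 55%, limit read from the data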;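 also: signal also drops with host cell toxicity which is not excluded here; 0% = plate median of DMSO wells and 100% = zero luminescence signal; higher percent means less beta-gal luminescence so fewer parasites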
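Read-out: Parasite load inhibition, % | Test system: Mouse NIH/3T3 fibroblasts infected with β-gal-expressing T. cruzi Tulahuen C4 | Amount: 5,000 cells/well | Medium: DMEM, 2% fetal bovine serum | Signal: GalScreen β-gal luminescence, detergent lysis, 60 min | Timing: 3 h attach, ≥90 h co-culture | Also added: Tulahuen C4 trypomastigotes, 5000/well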
PREPL inhibitor: inhibitors of human prolyl oligopeptidase-like enzyme PREPL. recombinant PREPL, fluorescence polarization activity-based probe. inhibition, % at 5.96 µM. actives 0.68% (n = 320,000). AID 2751; in the data active = inhibition above about 43%;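 also: 0% = enzyme with DMSO and 100% = wells lacking enzyme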
Target sequence (Q4J6C6 whole entry, looked up): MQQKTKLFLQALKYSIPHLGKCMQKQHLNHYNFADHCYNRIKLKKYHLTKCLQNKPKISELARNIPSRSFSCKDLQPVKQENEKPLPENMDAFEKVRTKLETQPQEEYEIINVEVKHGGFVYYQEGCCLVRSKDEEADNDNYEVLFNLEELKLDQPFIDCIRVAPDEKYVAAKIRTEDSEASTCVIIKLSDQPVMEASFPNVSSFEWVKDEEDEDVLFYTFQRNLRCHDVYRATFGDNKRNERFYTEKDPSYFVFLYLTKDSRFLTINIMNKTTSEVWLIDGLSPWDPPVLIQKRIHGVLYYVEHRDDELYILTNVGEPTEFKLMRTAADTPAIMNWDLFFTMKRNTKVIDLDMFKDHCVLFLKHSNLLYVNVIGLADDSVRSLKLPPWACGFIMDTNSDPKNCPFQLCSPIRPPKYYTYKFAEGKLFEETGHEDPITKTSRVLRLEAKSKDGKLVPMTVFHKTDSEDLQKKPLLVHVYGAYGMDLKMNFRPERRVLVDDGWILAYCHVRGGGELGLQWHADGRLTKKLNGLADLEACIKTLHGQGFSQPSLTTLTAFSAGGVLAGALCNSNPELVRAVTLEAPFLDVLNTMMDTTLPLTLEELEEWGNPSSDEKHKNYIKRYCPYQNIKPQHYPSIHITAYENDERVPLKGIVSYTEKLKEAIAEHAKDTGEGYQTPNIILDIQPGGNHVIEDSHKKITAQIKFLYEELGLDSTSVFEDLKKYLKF
CSC inhib: blocks cancer stem cells. actives 1.1% (n = 300,000). inhibition, % at 7.5 µM. cancer stem cell-like cells viability, luminescence; in the data active = inhibition above about 75%; tested in HMLE shEcad cells
NR3A LBD binder: modulates the human NR3A ligand-binding domain; AID 1259313; actives 2.5% (n = 340,000); Tm shift relative to glycine control, % at 25 µM; NR3A LBD differential scanning fluorimetry, Tm shift; 0% = protein alone, 100% = glycine-bound protein;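 active = melting temperature shift of at least 10% of the positive control shift, at one fixed dose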
Beta cell apopt: blocks beta cell apoptosis. AID 435005. INS-1E cytokine-induced death, ATP luminescence, 48 h; percent of positive-control rescue, neutral wells zero. actives 0.8% (n = 300,000). protection from apoptosis, % (concentration not given with the values);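 active = Every replicate reaches about 75%, or at least half do and their mean reaches it too, limit read from the data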;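 also: 0% = cytokine-treated negative control wells and 100% = positive control rescue; higher means more ATP so stronger rescue from cytokine killing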
CHOP inhibitor: CHOP inhibition in unfolded protein response; actives 3.8% (n = 220,000); inhibition, % at 10 µM; CHO-K1 CHOP-promoter luciferase, tunicamycin-induced, 15-18 h;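 active = compounds that reduced the stress-induced luciferase reporter signal by more than about 70% of percent inhibition, limit read from the data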;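 also: 0% = tunicamycin plus vehicle and 100% = wells without tunicamycin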
* hit, by the source's call; ? = inconclusive; nt = not tested or not shown.

SMILES	T cruzi inh	PREPL inhibitor	CSC inhib	NR3A LBD binder	Beta cell apopt	CHOP inhibitor
COC(=O)c1ccc(Oc2nc3ccccc3n3c(C)nnc23)cc1	-11	19	-1	1	-5	nt
C=CCNC(=O)C(=O)N/N=C/c1cccc(Br)c1	-21	-4	-6	-1	1	32
CCOc1ccc2ncc(C(=O)c3ccc(OC)cc3)c(N3CCN(CC)CC3)c2c1	11	4	-11	2	4	63
CC(C)(C)c1ccc(-c2cc(-c3ccccc3O)[nH]n2)cc1	16	6	43	19*	12	nt
O=C(N/N=C/c1ccccc1O)c1cccc(C(F)(F)F)c1	-18	18	78*	9	?	54
CCOC(=O)c1cnc(SC)nc1Oc1cccc(NS(=O)(=O)c2ccccc2)c1	56*	10	15	0	17	-8
CCn1c(=S)sc2c(=O)n(CC(=O)Nc3ccc(Cl)cc3)c(C)nc21	1	2	23	15*	1	nt
Cc1cc2c(N=NC(=O)C3CC3c3ccccc3)c(O)[nH]c2cc1Br (stereo unspecified)	28	12	12	-6	-2	71*
CCOc1ccccc1OCCOc1ccccc1CC	11	28	4	3	nt	76*
Clc1ccc(-c2n[nH]c3c2CCCC3)cc1	12	-21	-11	-2	-2	51
COC(=O)c1cccc(NC(=S)Nc2ccccc2Cl)c1	-13	-6	-8	-1	-2	-12
Nc1nc(Cl)nc2c1ncn2[C@H]1C[C@H](O)[C@@H](CO)O1	21	14	76*	-1	31	43
Nc1c(Cl)ncnc1N/N=C/c1cccc(O)c1	-7	25	10	24*	19	-23
COc1ccccc1N1CN(S(=O)(=O)c2ccc(C)cc2)c2nc3ccccc3nc21	nt	15	4	0	-1	nt
C1CCC(c2nn3c(-c4n[nH]c5c4CCC5)nnc3s2)CC1	13	0	4	-2	-1	12
Cc1cc(/C=N/Nc2ncnc(N)c2[N+](=O)[O-])c(C)n1-c1ccccc1	5	12	3	-5	16	83*
FC(F)Sc1ccc(N=C2NN=C(c3ccc4c(c3)OCCO4)CS2)cc1	69*	16	20	15*	101*	9
Cc1ccc(S(=O)(=O)N(C)C)cc1NC(=O)c1c(-c2c(F)cccc2Cl)noc1C	14	-8	5	1	1	62
CC(C)C(NC(=O)C(c1ccccc1)c1ccccc1)c1nc2ccccc2[nH]1 (stereo unspecified)	18	-7	23	-3	40	77*
COc1cccc(-n2c(CN3CCN(c4cccc(C)c4)C(C)C3)nc3ccc([N+](=O)[O-])cc3c2=O)c1 (stereo unspecified)	59*	17	18	-2	7	22
O=C(Nc1cccc2ccccc12)c1ccc([N+](=O)[O-])s1	57*	22	33	-5	8	3
COc1cccc(/C=N/Nc2nc3ccccc3n3cnnc23)c1O	14	41	57	-1	119*	34
Cc1cccn2cc(-c3ccc(S(=O)(=O)N4CCOCC4)cc3)nc12	9	-4	-17	-8	2	71*
Cc1nn2c(=O)cc(CSCC(=O)Nc3ccccc3Cl)nc2s1	-10	5	nt	-3	nt	nt
COc1ccccc1NC(=O)NNC(=O)CCc1ccccc1	-3	1	-9	0	1	nt
SMILES	T cruzi inh	PREPL inhibitor	CSC inhib	NR3A LBD binder	Beta cell apopt	CHOP inhibitor
O=C(Cn1c(C(F)(F)F)nc2ccccc21)Nc1ccccc1C(=O)O	-18	16	-5	-3	0	27
CCN1CCN(c2nc3c(c(=O)n(C)c(=O)n3C)n2Cc2cccc3ccccc23)CC1	-9	46*	5	-5	nt	11
CCCCNc1c(-c2cccc(SC3CCCCC3)c2)nc2ccc(Cl)cn12	39	1	4	-9	nt	nt
O=C(Nn1c(-c2ccc(Br)cc2)nc2ccccc2c1=O)c1ccncc1	-4	2	nt	0	-1	8
Cc1ccc(N=c2c([N+](=O)[O-])nn(-c3ccc(Cl)cc3)n2O)cc1C	59*	20	-8	1	-4	44
CC(=O)Nc1ccc(Nc2ncnc3c2cnn3-c2cccc(C)c2)cc1	8	22	7	22*	-8	-6
O=c1c2ccccc2[nH]c(=S)n1CCCN1CCN(c2ccccc2)CC1	58*	-3	24	nt	0	nt
CC[C@]1(C(=O)OC)[C@H]2C(=O)N(C)C(=O)[C@H]2[C@H]2CN=C(SCC3CC3)N21	nt	nt	nt	2	nt	nt
O=C(CN1C(=O)/C(=C/c2ccccc2)SC1=S)NNC(=O)c1ccccc1O	-2	-4	-10	10*	5	10
Cc1nc2sc3c(NCc4ccco4)ncnc3c2c2c1COC(C)(C)C2	17	-4	85*	2	0	9
COc1ccc2nc(NC(=O)c3ccccc3C(=O)O)sc2c1	-5	-2	-9	-1	-6	nt
CC(C)NC(=O)C1(S(=O)(=O)c2ccccc2)CC=CC1	-4	-7	-2	-4	0	nt
CCc1n(CC(O)COC2CCCCC2)c2ccccc2[n+]1C (stereo unspecified)	7	20	0	0	8	-11
COC(=O)N1C(=O)[C@@](Cc2ccccc2)(c2ccccc2)N1C(=O)OC	-25	-5	22	4	-1	nt
COc1cc(/C=C(\C#N)C(=O)NCC2CCCO2)ccc1OC(C)C (stereo unspecified)	-2	7	-5	11*	-2	-15
COc1cccc(Cn2c(NCC(C)C)nc3c2c(=O)n(C)c(=O)n3C)c1	10	31	nt	1	-3	-23
O=C(CN(C(=O)c1csnn1)c1ccccc1C(F)(F)F)NC1CCCCC1	0	-2	-21	0	2	nt
Cc1ccc(/C=C2\SC(N3CCN(C(c4ccccc4)c4ccccc4)CC3)=NC2=O)o1	3	-2	47	7	2	69
Oc1c(Br)cc(Br)cc1/C=N/Nc1ccc(Cl)nn1	55*	2	100*	-3	98*	nt
COc1ccc(OCC(O)CNc2ccc(Br)cc2)cc1 (stereo unspecified)	7	6	12	2	-5	86*
COc1ccc(-c2csc(N3CCN(c4cc(C)nc5ccccc45)CC3)n2)cc1OC	27	21	95*	-2	-2	46
CCOc1cc(S(=O)(=O)N2CCC(Cc3ccccc3)CC2)c(OCC)cc1-n1cnnn1	67*	20	17	0	12	-34
O=C(Nc1ccc(F)cc1)c1cccc2c1C(=O)N(CC1CCCO1)C2 (stereo unspecified)	13	5	-10	2	-5	nt
Cc1ccc(/C=C/C(=O)C2C(=O)c3ccccc3C2=O)cc1	-19	5	57	-4	6	95*
Cc1cccc(/N=C/c2sc3ccccc3c2O)n1	8	5	13	0	-9	14
COc1ccc(Cl)c(Cn2c(NCc3ccco3)nc3c2c(=O)n(C)c(=O)n3C)c1	nt	10	2	1	78*	19
